# Fibroblast inh: blocks proliferation of human lung fibroblasts. LL 47 human lung fibroblast viability, ATP luminescence; stronger effect = lower value. viability, % at 10 µM. 85,000 compounds, 1.1% hits;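 active = viability at or below 50% in the single dose screen; inactive = viability above 50%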;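 note: compound exposure lasted 72 h before the ATP readout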
#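 Benchmarks: Cell-only wells, no compound | Test system: LL 47 human lung fibroblasts, passage 12 or lower | Input: 1,150 cells/well | Measured by: CellTiter-Glo luminescence measuring cellular ATP | Medium: IMEM, 15% FBS supplement | Schedule: Overnight attachment after seeding, then 72 h compound exposure at 37 °C | Doses: Compound addition at 0.1% DMSO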
# H69AR inhibit: growth inhibitors of human H69AR lung tumor cells. H69AR lung tumor viability, ATP luminescence, 72 h; stronger effect = lower value. viability, % at 10 µM. 85,000 compounds, 6% hits;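 active = viability at or below 40%; inactive = viability above 40%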;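 note: multidrug resistant small cell line overexpressing MRP-1 efflux transporter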
# HCT116 PTEN-null: growth suppressors of cells with PTEN tumor suppressor deletion; HCT116 PTEN-null viability, CellTiter-Glo, 60 h; stronger effect = lower value; 140,000 compounds, 1.2% hits; viability, % at 10 µM;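 active = viability at or below a set limit, 4 SD under the median of all tested compounds, cut at about 3.7% in these data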;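 note: PTEN knockout HCT116 line with beta catenin targeted HCT116 as companion control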
# HUVEC prolif 384: blocks proliferation of human endothelial cells; HUVEC proliferation, CellTiter-Glo luminescence, 72 h; stronger effect = lower value; viability, % at 10 µM (by protocol); 86,000 compounds, 1.1% hits;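 active = viability at or below 30%; inactive = viability above 30%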
# bCat KO growth: beta-catenin-lacking colon tumor cell growth suppression; HCT116 beta-catenin knockout viability, CellTiter-Glo, 60 h; stronger effect = lower value; viability, % at 10 µM; 140,000 compounds, 1.5% hits;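 active = viability at or under a set limit, the compound median less 4 SD, cut at about 6% in these data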
# Numbers stand for hits; 0 = inactive; - = no result shown. Only a selection was taken, and hits are over-represented in it overall.
SMILES,Fibroblast inh,H69AR inhibit,HCT116 PTEN-null,HUVEC prolif 384,bCat KO growth
COc1cccc(C(=O)/C=C/c2ccc(N3CCCCC3)c([N+](=O)[O-])c2)c1,-,-,2.9,-,3.1
O=C(Nc1ccccc1NC(=O)NC1CCCCC1)NC1CCCCC1,0,0.6,0,3.6,0
O=C(c1cc(-c2cccs2)nc2ccccc12)N1CCN(S(=O)(=O)c2cccc(F)c2)CC1,0,21,0,0,0
CCOc1ccc(-c2[nH]ncc2Oc2ccccc2OC)c(O)c1,0,0,0,0,0
CCOC(=O)/C(C#N)=C/c1ccc(OCC(=O)Nc2cc(C)ccc2C)c(OC)c1,-,-,0,-,0
CCOC(=O)c1c(C)nc2c(c1-c1cc(OC)ccc1OC)C(=O)c1ccccc1-2,-,-,0,-,0
CCCc1nc2sc3c(SCC(=O)NCc4ccco4)ncnc3c2c2c1CCC2,0,8.6,0,0,0
O=C(N/N=C/c1ccc(O)cc1O)/C(=C/c1ccccc1)CCO,-,-,0,-,0
CCOC(=O)CS(=O)(=O)c1nc(-c2ccccc2)cc(C(F)(F)F)n1,3.8,1.6,0,12.2,0
CCN(CC)c1ccc2c(C)c(-c3ccc(N)cc3)c(=O)oc2c1,0,0,0,0,0
O=C1CC(c2ccccc2)n2nc(NC(=O)c3ccccn3)nc2N1 (stereo not drawn),0,29,0,0,0
C[C@]1(C(=O)NCc2cc(F)cc(C(F)(F)F)c2)C=C[C@@H](Cc2ccccc2)N1C(=O)c1ccccc1,-,-,0,-,0
Cc1c(CCC(C)C)c(-n2ccnc2C)n2c(nc3ccccc32)c1C#N,0,23,0,0,0
Cc1cc(C)c2oc(-c3ccc(C)c(NC(=S)NC(=O)c4cccs4)c3)nc2c1,-,-,2.7,-,3.8
CCc1nnc(NC(=O)C2Cc3ccccc3CN2S(=O)(=O)c2c(C)c(C)cc(C)c2C)s1 (stereo not drawn),-,-,0,-,0
CCCc1cc(C(=O)Cc2ccc(F)cc2)c(O)cc1O,0,15.4,0,0,0
N#C/C(=C\c1ccccc1C(F)(F)F)C(=O)Nc1ccccc1,-,-,0,-,0
COc1cc(N2CCCC2)c(OC)cc1/C=C(/C#N)c1cccc(F)c1,0,24.7,0,0,0
Oc1ccc(Nc2nc(N3CCCC3)c3ccccc3n2)cc1,2.5,0.7,1.8,0,2.0
O=c1/c(=C/c2ccco2)sc2n1CN(c1cccc(Br)c1)CN=2,0,32,0,0,0
CCN1C(=O)/C(=C/c2ccc(C)o2)N(C)C1=S,-,-,0,-,0
CNc1ccc(Br)cc(C(=O)/C=C/c2ccc(OC)cc2)c1=O,-,-,0,-,0
CCc1ccc(C2CC(c3ccc(C)cc3)n3nc(N)nc3N2)cc1 (stereo not drawn),0,0,-,0,-
CCOc1c(OC(C)=O)ccc(/C=C/c2ccc3cccc(OC)c3n2)c1[N+](=O)[O-],-,-,0,-,0
CCOc1nc(Nc2ccc(OC)c(Cl)c2)nc(OCC)n1,0,36,0,0,0
SMILES,Fibroblast inh,H69AR inhibit,HCT116 PTEN-null,HUVEC prolif 384,bCat KO growth
O=C(N=C1c2ccccc2CN1c1ccc(F)c(Cl)c1)c1cccnc1Cl,-,-,0,-,0
Cc1ccc(C2Nc3ccccc3C(=O)N2Cc2ccco2)cc1 (stereo not drawn),0,30,0,0,0
Cc1ccc(C2CC(C(F)(F)F)n3ncc(C(N)=O)c3N2)cc1 (stereo not drawn),0,0,0,0,0
COc1cc(/C=N/NC(=O)CCC(=O)NCc2ccccc2)cc(OC)c1OC,-,-,0.3,-,0.4
Cc1cc(Nc2ccccc2)nc(NCc2ccccc2)n1,-,-,0,-,0
COc1ccc(C(=O)O/N=C/c2c(C(F)(F)F)nn(C)c2SCc2ccccc2Cl)cc1,-,-,0,-,4.2
Nc1nc(SCC(=O)C23CC4CC(CC(C4)C2)C3)n[nH]1,0,0,0,0,0
CN1C/C(=C/c2ccsc2)C(=O)/C(=C/c2ccsc2)C1,-,-,3.1,-,3.5
Cc1ccc(C)c(NC2=C(Cl)C(=O)OC2OC(=O)c2ccco2)c1 (stereo not drawn),0,9.4,0,0,0
CC1(C)Cc2c(c(N3CCOCC3)nc3sc4c(NCc5ccccc5)nnnc4c23)CS1,18,2.0,3.2,24,0
O=S(=O)(c1ccc(S(=O)(=O)N2CCN(C/C=C/c3ccccc3)CC2)cc1)N1CCCC1,0,35.6,0,0,0
COc1ccc(Nc2ccc3c(c2)=NC2(CCCCC2)[N+]=3[O-])cc1,-,-,1.2,-,1.1
Cc1cc(C)c2cc(CN(CCO)C(=O)Nc3ccc(F)cc3)c(=O)[nH]c2c1,0,38.1,0,0,0
Cc1ccc(-c2nn3c(C)nnc3s2)cc1NC(=O)c1ccc(Br)o1,0,0,0,0,0
OCc1ccccc1N=c1ssnc1Cl,0,0,0,0,0
Cc1ccc(C(=O)N[C@H](C(=O)Nc2cc(Cl)cc(Cl)c2)C(C)C)cc1,-,-,0,-,0
N=c1c2c(-c3ccccc3)c(-c3ccccc3)n(Cc3ccco3)c2ncn1Cc1ccccc1,32,9.9,1.9,2.1,1.1
CCOC(=O)N1CCN(C(=O)c2cc(-c3ccc(OCC)cc3)nc3ccccc23)CC1,0,16,0,0,0
COCCN1C(=O)c2oc3ccccc3c(=O)c2C1c1ccc(OC)c(OC)c1 (stereo not drawn),0,0,0.2,0,0.1
CCCCN(C(=O)Cn1nnc2ccccc21)C(C(=O)NCCOC)c1cccs1 (stereo not drawn),0,0,0,0,0
COC(=O)c1ccc(C(=O)OC)c(NC(=O)CSc2cccc[n+]2[O-])c1,0,2.2,0,0,0
CCN(CC)c1ccc2cc(C(=O)Nc3ccccn3)c(=O)oc2c1,0,0,0,0,0
Fc1cc(NCc2ccccc2)nc(NCc2ccccc2)n1,-,-,0,-,0
Cc1cccc2sc(NNC(=O)c3ccc(S(=O)(=O)N4CCCC(C)C4)cc3)nc12 (stereo not drawn),-,-,0,-,1.9
Cc1occc1C(=O)NNC(=O)C(c1ccccc1)c1ccccc1,-,-,0,-,0
SMILES,Fibroblast inh,H69AR inhibit,HCT116 PTEN-null,HUVEC prolif 384,bCat KO growth
C=CCn1c(SCC(=O)Nc2cc(C)on2)nc2sc(C)c(C)c2c1=O,0,28,0,0,0
COc1ccc(C2CC(c3cccs3)=NN2c2nc(-c3ccccc3)cs2)cc1OC (stereo not drawn),-,-,0,-,0
CCOC(=O)c1c(NC(=O)COc2cccc3c2CCN(CC)C3=O)sc2c1CCC2,-,-,0,-,0
CCOc1ccc(/C(O)=C2/C(=O)C(=O)N(CCCn3ccnc3)C2c2cccs2)cc1Cl (stereo not drawn),0,0,0,0,0
CSc1cccc(-n2cc(-c3ccc4c(c3)OCO4)[nH]c2=O)c1,0,25,0,0,0
CCC1(C)Cc2c(sc3nc(NN)n(C)c(=O)c23)CO1 (stereo not drawn),0,12,0,0,0
O=[N+]([O-])c1ccc(/C=N/n2cnc3ccccc32)s1,-,-,3.0,-,2.4
O=C(c1ccccc1)N1CCN(C(=S)NCc2ccc3c(c2)OCO3)CC1,-,-,0,-,0
COC(=O)CNC(=O)COc1ccccc1,-,-,0,-,0

# Screening data deposited in PubChem BioAssay by SRMLSC.
